Experimental data as given in ChEMBL document CHEMBL3870350, “Synthesis and application of β-carbolines as novel multi-functional anti-Alzheimer's disease agents” (Bioorg Med Chem Lett, 2017).

Legend:
[1] = Antioxidant activity assessed as inhibition of peroxyl radical-induced oxidation at 10 uM by ORAC assay; type: functional; parameters: scale not given: the % may be the effect or the level left
[2] = Antioxidant activity assessed as ABTS free radical scavenging activity at 10 uM; type: functional
[3] = Antioxidant activity assessed as DPPH radical scavenging activity at 10 uM; type: functional
Cholinesterase [4] = molecular target: T1, Cholinesterase (Homo sapiens, UniProt P06276); experiment: Inhibition of BuChE (unknown origin) by spectrophotometric analysis based Ellman's assay
Cholinesterase [5] = molecular target: T1, Cholinesterase; experiment: Inhibition of BuChE (unknown origin) at 10 uM by spectrophotometric analysis based Ellman's assay
Outline: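 Ellman colorimetric assay of BuChE activity, with each compound tested at a single 10 μM concentration. […] Activity is reported as percent inhibition.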

[6] = molecular target: Amyloid-beta precursor protein (Homo sapiens) (UniProt P05067); experiment: Inhibition of human amyloid-beta (1 to 42 residues) fibril at 1:1 protein to compound ratio after 2 hrs by ELISA; conditions: concentration not given here
[7] = molecular target: Amyloid-beta precursor protein (Homo sapiens) (UniProt P05067); experiment: Inhibition of human amyloid-beta (1 to 42 residues) oligomer at 1:1 protein to compound ratio after 2 hrs by ELISA; conditions: concentration not given here

Chain of Amyloid-beta precursor protein (Homo sapiens) (P05067 whole entry, the tested form may be a part): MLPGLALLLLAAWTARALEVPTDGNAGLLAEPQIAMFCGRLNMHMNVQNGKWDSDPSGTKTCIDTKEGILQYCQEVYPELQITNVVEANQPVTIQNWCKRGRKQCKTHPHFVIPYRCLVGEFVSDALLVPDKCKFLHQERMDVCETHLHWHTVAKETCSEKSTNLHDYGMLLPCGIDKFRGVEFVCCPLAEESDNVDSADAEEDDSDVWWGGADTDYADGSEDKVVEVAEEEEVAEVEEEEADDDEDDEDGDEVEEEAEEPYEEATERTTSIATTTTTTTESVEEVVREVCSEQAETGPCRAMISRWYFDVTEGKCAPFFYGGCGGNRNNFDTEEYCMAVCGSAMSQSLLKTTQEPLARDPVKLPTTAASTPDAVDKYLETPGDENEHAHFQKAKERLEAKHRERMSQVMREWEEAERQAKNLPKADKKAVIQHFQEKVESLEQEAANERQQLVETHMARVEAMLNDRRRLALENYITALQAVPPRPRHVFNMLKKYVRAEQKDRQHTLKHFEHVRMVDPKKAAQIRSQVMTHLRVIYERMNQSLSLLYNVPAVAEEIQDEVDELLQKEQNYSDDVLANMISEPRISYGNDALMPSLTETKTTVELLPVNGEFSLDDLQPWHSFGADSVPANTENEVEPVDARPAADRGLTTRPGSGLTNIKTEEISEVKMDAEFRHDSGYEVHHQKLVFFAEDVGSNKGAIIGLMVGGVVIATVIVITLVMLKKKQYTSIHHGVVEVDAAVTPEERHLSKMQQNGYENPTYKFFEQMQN
T1 sequence (P06276 whole entry): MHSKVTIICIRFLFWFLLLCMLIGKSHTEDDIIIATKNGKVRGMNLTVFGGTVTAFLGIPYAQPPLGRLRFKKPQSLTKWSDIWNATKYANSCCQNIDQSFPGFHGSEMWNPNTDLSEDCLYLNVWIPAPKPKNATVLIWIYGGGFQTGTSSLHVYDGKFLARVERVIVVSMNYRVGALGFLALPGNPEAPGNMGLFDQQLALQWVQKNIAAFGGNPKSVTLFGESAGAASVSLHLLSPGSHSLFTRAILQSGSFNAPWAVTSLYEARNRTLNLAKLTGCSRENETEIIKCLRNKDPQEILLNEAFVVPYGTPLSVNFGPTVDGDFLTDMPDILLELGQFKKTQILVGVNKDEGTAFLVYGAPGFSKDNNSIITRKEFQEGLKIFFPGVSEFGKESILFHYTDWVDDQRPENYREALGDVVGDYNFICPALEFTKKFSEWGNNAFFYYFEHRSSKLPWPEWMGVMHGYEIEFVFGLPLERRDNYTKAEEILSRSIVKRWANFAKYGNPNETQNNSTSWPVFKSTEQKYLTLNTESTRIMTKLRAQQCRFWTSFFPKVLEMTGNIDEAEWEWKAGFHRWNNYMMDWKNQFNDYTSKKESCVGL

| SMILES | Activity [1] [%] | Activity [2] [%] | Activity [3] [%] | IC50 (Cholinesterase [4]) [µM] | inhibition (Cholinesterase [5]) [%] | inhibition [6] [%] | inhibition [7] [%] |
| --- | --- | --- | --- | --- | --- | --- | --- |
| COc1ccc2[nH]c3c(C(=O)c4ccc(F)cc4)nccc3c2c1 | 5 | 5 | -4 | > 10 | 1 | 6 | 82 |
| Cc1ccc2[nH]c3c(-c4ccc(C(F)(F)F)cc4)nccc3c2c1 |  |  |  |  |  | 34 | 82 |
| Cc1ccc2[nH]c3c(-c4ccccc4)nccc3c2c1 | 10 | 10 | 2 | 3.06 | 54 | -7 | 6 |
| Cc1ccccc1-c1nccc2c1[nH]c1ccccc12 | 58 | 15 | 0 | > 10 | 7 | 17 | 45 |
| COc1ccc2[nH]c3c(-c4ccc(F)cc4)nccc3c2c1 | 41 | 15 | -13 | > 10 | 34 | 12 |  |
| Cc1c(C)c2c(c(C)c1O)CCC(C)(C(=O)O)O2 (stereo not given) | 90 | 26 | 23 |  |  |  |  |
| O=C(c1ccc(C(F)(F)F)cc1)c1nccc2c1[nH]c1ccccc12 | -10 | 7 | -1 | 1.29 | 69 | 11 |  |
| COc1ccc2[nH]c3c(-c4ccc(C)cc4)nccc3c2c1 | 28 | 13 | -12 | > 10 | 32 | 10 | 63 |
| COc1ccc2[nH]c3c(-c4ccccc4)nccc3c2c1 | 35 | 16 | -6 | 4.48 | 64 | 19 | 58 |
| c1ccc2c(-c3nccc4c3[nH]c3ccccc34)cccc2c1 | 0 | 14 | -6 | 0.22 | 95 | 39 | 58 |
| O=C(c1ccccc1)c1nccc2c1[nH]c1ccccc12 | 6 | 6 | -3 | > 10 | 11 | 20 |  |
| c1ccc2c(c1)[nH]c1c(C3CCCCC3)nccc12 |  |  |  |  |  |  | 30 |
| COc1ccc2[nH]c3c(C(=O)c4ccc(C(F)(F)F)cc4)nccc3c2c1 | 5 | 3 | 2 | 1.42 | 46 | -5 | 84 |
| Fc1ccc(-c2nccc3c2[nH]c2ccccc23)cc1 | 54 | 22 | -3 | 4.27 | 79 | 37 | 22 |
| c1ccc(-c2nccc3c2[nH]c2ccccc23)cc1 | 10 | 12 | -7 | > 10 | 46 | -4 | 79 |
| O=C1O[C@H]([C@@H](O)CO)C(O)=C1O | 15 | 28 | 15 |  |  |  |  |
